Measured values reported in ChEMBL document CHEMBL2401709 (J Med Chem, 2013).
pIC50: −log10 of the molar value. Active and inactive are the calls of the source. The rule behind the calls is not given here.

What was measured:
[1] = target: T1, Cyclin-dependent kinase 1 (Homo sapiens, UniProt P06493); assay: Inhibition of CDK1 in human G361 cells sensitized with nocodazole assessed as PP1alpha phosphorylation at Thr320 at 640 nM after 8 hrs by immunoblotting analysis; format: cell-based; details: G-361
T1 sequence (P06493 whole entry, looked up): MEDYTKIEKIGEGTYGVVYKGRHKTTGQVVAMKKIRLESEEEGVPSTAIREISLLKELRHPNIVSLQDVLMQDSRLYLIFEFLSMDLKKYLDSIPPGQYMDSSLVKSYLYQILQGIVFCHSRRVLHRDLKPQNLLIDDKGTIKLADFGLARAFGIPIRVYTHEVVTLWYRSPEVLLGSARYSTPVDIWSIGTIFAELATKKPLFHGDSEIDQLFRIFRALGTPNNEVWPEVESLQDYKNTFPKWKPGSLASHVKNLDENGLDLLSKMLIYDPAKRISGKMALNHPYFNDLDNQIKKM
How it was run: (§1)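 G361 cells arrested in mitosis with nocodazole, then dosed with compound. Lysates in Laemmli buffer were immunoblotted on nitrocellulose with antibodies to phospho-PP1α (T320) and phospho-NPM (T199). Peroxidase secondaries with ECL detection.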

[2] = system: G-361; assay: Induction of apoptosis in human G361 cells assessed as decrease in Mcl-1 at 300 nM after 24 hrs by immunoblotting analysis; format: functional, cell-based
How it was run: (§2)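 Treated G361 cells harvested into Laemmli sample buffer. Proteins resolved by SDS-PAGE and blotted to nitrocellulose. Membranes blocked, probed overnight with specific primary antibodies, then peroxidase-conjugated secondaries. ECL detection by CCD camera. Actin served as loading control.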

[3] = target: Cyclin-dependent kinase 2/cyclin E1 (Homo sapiens) (UniProt P24864+P24941); assay: Ratio of roscovitine IC50 to compound IC50 for human recombinant CDK2/Cyclin E; format: protein-complex assay
[4] = target: Cyclin-dependent kinase 7 (Homo sapiens) (UniProt P50613); assay: Inhibition of CDK7 in human G361 cells assessed as reduction of phosphorylation of CDK2 at T160 by immunoblotting analysis; format: cell-based; details: G-361; how it was run: as §2
Sequence of Cyclin-dependent kinase 7 (Homo sapiens) (P50613 whole entry): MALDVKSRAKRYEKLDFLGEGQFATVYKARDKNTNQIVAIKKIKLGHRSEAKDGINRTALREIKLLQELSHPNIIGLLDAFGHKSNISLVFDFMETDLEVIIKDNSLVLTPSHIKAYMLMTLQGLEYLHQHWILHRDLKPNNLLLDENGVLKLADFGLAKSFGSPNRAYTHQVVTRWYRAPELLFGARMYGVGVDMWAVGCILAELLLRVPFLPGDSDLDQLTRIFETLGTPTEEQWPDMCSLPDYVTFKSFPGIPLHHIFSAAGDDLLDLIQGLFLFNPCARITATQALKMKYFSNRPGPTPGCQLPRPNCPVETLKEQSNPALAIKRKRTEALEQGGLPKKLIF

[5] = target: Cyclin-dependent kinase 7 (Homo sapiens) (UniProt P50613); assay: Inhibition of CDK7 in human G361 cells assessed as reduction of phosphorylation of CDK1 at T161 by immunoblotting analysis; format: cell-based; details: G-361; how it was run: as §2
[6] = target: Cyclin-dependent kinase 2 (Homo sapiens) (UniProt P24941); assay: Inhibition of CDK2 in human G361 cells sensitized with nocodazole assessed as NPM phosphorylation at Thr199 at 640 nM after 4 hrs by immunoblotting analysis; format: cell-based; details: G-361; how it was run: as §1
[7] = target: T1, Cyclin-dependent kinase 1; assay: Inhibition of CDK1 in human G361 cells sensitized with nocodazole assessed as PP1alpha phosphorylation at Thr320 at 640 nM after 4 hrs by immunoblotting analysis; format: cell-based; details: G-361; how it was run: as §1
[8] = system: G-361; assay: Induction of apoptosis in human G361 cells assessed as decrease in Mcl-1 at 640 nM up to 2 hrs by immunoblotting analysis; format: functional, cell-based; how it was run: as §2
[9] = system: G-361; assay: Induction of apoptosis in human G361 cells assessed as caspase 3/7 activation at 640 nM after 16 hrs by Ac-DEVD-AMC-based fluorimetry assay; format: functional, cell-based
[10] = system: G-361; assay: Induction of apoptosis in human G361 cells assessed as induction of PARP-1 clevage at 640 nM after 16 hrs by immunoblotting analysis; format: functional, cell-based; how it was run: as §2
[11] = system: G-361; assay: Induction of apoptosis in human G361 cells assessed as reduction of retinoblastoma protein level at 640 nM after 16 hrs by immunoblotting analysis; format: functional, cell-based; how it was run: as §2
[12] = system: G-361; assay: Induction of apoptosis in human G361 cells assessed as dephosphorylation of RNA polymerase 2 at Ser5 at 640 nM up to 1 hr by immunoblotting analysis; format: functional, cell-based; how it was run: as §2
[13] = system: G-361; assay: Induction of apoptosis in human G361 cells assessed as dephosphorylation of RNA polymerase 2 at Ser2 at 640 nM up to 1 hr by immunoblotting analysis; format: functional, cell-based; how it was run: as §2
[14] = system: G-361; assay: Induction of apoptosis in human G361 cells assessed as dephosphorylation of retinoblastoma protein at Ser780 at 640 nM up to 1 hr by immunoblotting analysis; format: functional, cell-based; how it was run: as §2
[15] = system: G-361; assay: Induction of apoptosis in human G361 cells assessed as dephosphorylation of retinoblastoma protein at Ser612 at 640 nM up to 1 hr by immunoblotting analysis; format: functional, cell-based; how it was run: as §2
[16] = system: G-361; assay: Induction of apoptosis in human G361 cells assessed as reduction of RNA polymerase 2 level at 640 nM after 16 hrs by immunoblotting analysis; format: functional, cell-based; how it was run: as §2
[17] = system: G-361; assay: Induction of apoptosis in human G361 cells assessed as increase in p53 after 24 hrs by immunoblotting analysis; format: functional, cell-based; how it was run: as §2
[18] = system: G-361; assay: Induction of apoptosis in human G361 cells assessed as decrease in Mcl-1 after 24 hrs by immunoblotting analysis; format: functional, cell-based; how it was run: as §2
[19] = system: G-361; assay: Induction of apoptosis in human G361 cells assessed as increase of caspase 3/7 activation using Ac-DEVD-AMC as substrate at 20 to 1280 nM after 24 hrs by fluorimetry assay; format: functional, cell-based
[20] = system: G-361; assay: Induction of apoptosis in human G361 cells assessed as induction of PARP-1 clevage at 80 nM after 24 hrs by immunoblotting analysis; format: functional, cell-based; how it was run: as §2
[21] = target: Cyclin-dependent kinase 9 (Homo sapiens) (UniProt P50750); assay: Inhibition of CDK9-mediated RNA polymerase 2 phosphorylation at ser2 in human G361 cells at 300 nM after 24 hrs by immunoblotting analysis; format: cell-based; details: G-361; how it was run: as §2
Sequence of Cyclin-dependent kinase 9 (Homo sapiens) (P50750 whole entry): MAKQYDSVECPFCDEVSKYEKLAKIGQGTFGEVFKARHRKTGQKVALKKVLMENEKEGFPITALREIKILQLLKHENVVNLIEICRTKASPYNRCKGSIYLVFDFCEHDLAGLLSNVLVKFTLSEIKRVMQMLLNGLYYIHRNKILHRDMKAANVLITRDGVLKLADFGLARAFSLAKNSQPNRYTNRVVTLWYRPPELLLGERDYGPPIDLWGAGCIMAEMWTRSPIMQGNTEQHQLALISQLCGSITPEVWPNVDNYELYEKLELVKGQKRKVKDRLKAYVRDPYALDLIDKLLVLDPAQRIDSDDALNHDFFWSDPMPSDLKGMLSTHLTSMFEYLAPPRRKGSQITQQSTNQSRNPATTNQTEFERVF

[22] = target: CDK2/CDK4 (Homo sapiens) (UniProt P11802+P24941); assay: Inhibition of CDK2/4-mediated retinoblastoma protein phosphorylation at ser780 in human G361 cells at 300 nM after 24 hrs by immunoblotting analysis; format: cell-based; details: G-361; how it was run: as §2
[23] = system: G-361; assay: Induction of apoptosis in human G361 cells assessed as decrease in Mcl-1 protein level at 300 nM after 24 hrs by immunoblotting analysis; format: functional, cell-based; how it was run: as §2
[24] = system: G-361; assay: Induction of apoptosis in human G361 cells assessed as induction of PARP-1 clevage at 300 nM after 24 hrs by immunoblotting analysis; format: functional, cell-based; how it was run: as §2
[25] = system: G-361; assay: Induction of apoptosis in human G361 cells assessed as induction of caspase-9 clevage at 300 nM after 24 hrs by immunoblotting analysis; format: functional, cell-based; how it was run: as §2
[26] = system: G-361; assay: Induction of apoptosis in human G361 cells assessed as induction of caspase-3 clevage at 300 nM after 24 hrs by immunoblotting analysis; format: functional, cell-based; how it was run: as §2
[27] = system: G-361; assay: Induction of apoptosis in human G361 cells assessed as induction of caspase-7 clevage at 300 nM after 24 hrs by immunoblotting analysis; format: functional, cell-based; how it was run: as §2
[28] = system: G-361; assay: Induction of apoptosis in human G361 cells assessed as caspase 9 activation using Ac-DEHD-AMC as substrate at 300 nM after 24 hrs by fluorimetry assay; format: functional, cell-based; details: in the assay text read “Ac-LEHD-AMC” for “Ac-DEHD-AMC”
How it was run: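 G361 lysates were made in CHAPS extraction buffer, pH 7.4, clarified at 10000g, and protein-equalized. They were incubated 24 h with 100 μM Ac-LEHD-AMC in 100 mM HEPES pH 7.5, 0.5 mM EDTA, 20% glycerol, 5 mM DTT. AMC fluorescence read at 355/460 nm (ex/em).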

[29] = system: G-361; assay: Induction of apoptosis in human G361 cells assessed as caspase 3/7 activation using Ac-DEVD-AMC as substrate at 300 nM after 24 hrs by fluorimetry assay; format: functional, cell-based
[30] = system: HeLa; assay: Cytotoxicity against human HeLa cells assessed as growth inhibition after 72 hrs by calcein AM staining-based fluoroscence assay; format: functional, cell-based
[31] = system: HCT-116; assay: Cytotoxicity against human HCT116 cells assessed as growth inhibition after 72 hrs by calcein AM staining-based fluoroscence assay; format: functional, cell-based; details: HCT-116, 72 h
[32] = system: HOS; assay: Cytotoxicity against human HOS cells assessed as growth inhibition after 72 hrs by calcein AM staining-based fluoroscence assay; format: functional, cell-based
[33] = system: G-361; assay: Cytotoxicity against human G361 cells assessed as growth inhibition after 72 hrs by calcein AM staining-based fluoroscence assay; format: functional, cell-based; details: G-361, 72 h
[34] = system: MCF7; assay: Cytotoxicity against human MCF7 cells assessed as growth inhibition after 72 hrs by calcein AM staining-based fluoroscence assay; format: functional, cell-based; details: MCF7, 72 h
[35] = system: K562; assay: Cytotoxicity against human K562 cells assessed as growth inhibition after 72 hrs by calcein AM staining-based fluoroscence assay; format: functional, cell-based; details: K562, 72 h
[36] = target: CDK9/cyclin T1 (Homo sapiens, UniProt P50750); assay: Inhibition of CDK9/Cyclin T1 (unknown origin) using (YSPTSPS)2KK peptide as substrate; format: protein-complex assay
Sequence of CDK9/cyclin T1 (O60563 whole entry): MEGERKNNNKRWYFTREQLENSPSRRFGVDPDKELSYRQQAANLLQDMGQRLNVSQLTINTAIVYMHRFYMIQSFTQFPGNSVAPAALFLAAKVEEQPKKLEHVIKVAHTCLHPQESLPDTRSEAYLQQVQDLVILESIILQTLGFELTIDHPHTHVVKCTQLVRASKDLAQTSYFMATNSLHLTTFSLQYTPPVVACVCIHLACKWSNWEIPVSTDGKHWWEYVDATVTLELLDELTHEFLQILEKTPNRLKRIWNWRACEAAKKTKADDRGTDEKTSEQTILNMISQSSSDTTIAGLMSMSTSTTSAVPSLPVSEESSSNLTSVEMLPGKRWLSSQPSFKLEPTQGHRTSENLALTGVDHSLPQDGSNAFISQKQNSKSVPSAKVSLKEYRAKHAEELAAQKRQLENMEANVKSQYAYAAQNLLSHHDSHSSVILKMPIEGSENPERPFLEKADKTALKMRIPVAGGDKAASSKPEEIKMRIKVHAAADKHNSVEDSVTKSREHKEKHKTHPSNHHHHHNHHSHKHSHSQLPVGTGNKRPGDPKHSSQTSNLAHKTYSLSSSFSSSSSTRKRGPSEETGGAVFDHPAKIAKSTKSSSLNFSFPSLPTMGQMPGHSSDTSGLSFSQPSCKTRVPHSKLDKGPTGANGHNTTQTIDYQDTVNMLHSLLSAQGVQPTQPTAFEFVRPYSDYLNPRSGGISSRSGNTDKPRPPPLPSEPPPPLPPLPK
Sequence of CDK9/cyclin T1 (P50750 whole entry): as the sequence (P50750 whole entry) above
How it was run: (§3)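 CDK5/p35, CDK7/cyclin H/MAT1 and CDK9/cyclin T1 in 10 μL reactions with 0.05 μCi [γ-33P]ATP. CDK5 used 1 mg/mL histone H1 with 0.15 μM ATP. CDK7 and CDK9 used (YSPTSPS)2KK with 1.5 μM ATP. Stopped with H3PO4, spotted on P-81, washed. IC50 from dose-response curves.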

[37] = target: CDK7/Cyclin H/MNAT1 (Homo sapiens, UniProt P50613); assay: Inhibition of CDK7/Cyclin-H/MAT 1 (unknown origin) using (YSPTSPS)2KK peptide as substrate; format: protein-complex assay; how it was run: as §3
Sequence of CDK7/Cyclin H/MNAT1 (P51946 whole entry): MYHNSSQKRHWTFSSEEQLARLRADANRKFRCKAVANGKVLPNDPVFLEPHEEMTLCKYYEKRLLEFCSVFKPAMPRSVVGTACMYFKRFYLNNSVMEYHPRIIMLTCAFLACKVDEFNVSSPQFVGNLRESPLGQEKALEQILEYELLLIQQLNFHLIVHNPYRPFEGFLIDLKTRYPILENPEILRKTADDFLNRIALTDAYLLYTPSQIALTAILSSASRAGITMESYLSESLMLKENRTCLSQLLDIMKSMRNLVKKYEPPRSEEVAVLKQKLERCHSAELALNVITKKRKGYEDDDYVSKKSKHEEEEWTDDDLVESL
Sequence of CDK7/Cyclin H/MNAT1 (P50613 whole entry): as the sequence (P50613 whole entry) above
Sequence of CDK7/Cyclin H/MNAT1 (P51948 whole entry, further chain): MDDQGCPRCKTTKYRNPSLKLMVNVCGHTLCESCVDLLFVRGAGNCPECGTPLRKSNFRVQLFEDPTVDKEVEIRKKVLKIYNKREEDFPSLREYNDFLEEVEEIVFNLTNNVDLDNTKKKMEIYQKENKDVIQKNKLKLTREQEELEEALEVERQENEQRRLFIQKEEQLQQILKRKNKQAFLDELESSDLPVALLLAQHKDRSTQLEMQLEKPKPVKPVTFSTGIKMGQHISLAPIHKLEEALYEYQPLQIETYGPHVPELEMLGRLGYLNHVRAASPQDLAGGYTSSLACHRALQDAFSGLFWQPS

[38] = target: Cyclin-dependent kinase 5/CDK5 activator 1 (Homo sapiens, UniProt Q00535); assay: Inhibition of CDK5/p35 (unknown origin) using histone H1 as substrate; format: protein-complex assay; how it was run: as §3
Sequence of Cyclin-dependent kinase 5/CDK5 activator 1 (Q00535 whole entry): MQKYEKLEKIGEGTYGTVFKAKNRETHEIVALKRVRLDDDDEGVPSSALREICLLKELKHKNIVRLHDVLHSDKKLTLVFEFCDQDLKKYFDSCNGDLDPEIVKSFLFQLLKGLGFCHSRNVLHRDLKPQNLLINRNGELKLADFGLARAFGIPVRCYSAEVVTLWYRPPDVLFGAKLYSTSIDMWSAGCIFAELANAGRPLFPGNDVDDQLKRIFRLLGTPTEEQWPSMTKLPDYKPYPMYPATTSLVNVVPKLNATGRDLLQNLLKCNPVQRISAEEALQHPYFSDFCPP
Sequence of Cyclin-dependent kinase 5/CDK5 activator 1 (Q15078 whole entry, further chain): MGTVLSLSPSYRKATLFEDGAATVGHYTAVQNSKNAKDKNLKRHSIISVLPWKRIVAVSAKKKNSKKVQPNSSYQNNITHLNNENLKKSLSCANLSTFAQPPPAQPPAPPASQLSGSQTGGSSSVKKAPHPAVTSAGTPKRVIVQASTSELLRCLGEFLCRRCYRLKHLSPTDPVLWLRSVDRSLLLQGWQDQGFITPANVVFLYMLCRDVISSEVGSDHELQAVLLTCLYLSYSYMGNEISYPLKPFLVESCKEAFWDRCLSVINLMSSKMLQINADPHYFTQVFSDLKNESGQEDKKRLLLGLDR

[39] = target: Cyclin-dependent kinase 2/cyclin E1 (Homo sapiens, UniProt P24941); assay: Inhibition of human recombinant CDK2/Cyclin E expressed in baculovirus infected sf9 cells using histone H1 as substrate
[40] = system: G-361; assay: Induction of apoptosis in human G361 cells assessed as increase of activated caspase 3/7 level using Ac-DEVD-AMC as substrate at 20 to 1280 nM after 24 hrs by fluorimetry assay

NC1CCC(Nc2nc(NCc3ccc(-c4ccccc4O)nc3)c3ncn(C4CCCC4)c3n2)CC1 (stereo not given)
inhibition [1]: Active | Activity [2]: Active | Ratio IC50 [3]: 20 | inhibition [4]: Active | inhibition [5]: Active | inhibition [6]: Active | inhibition [7]: Active | Activity [8]: Active | Activity [9]: Active | Activity [10]: Active | Activity [11]: Active | Activity [12]: Active | Activity [13]: Active | Activity [14]: Active | Activity [15]: Active | Activity [16]: Active | Activity [17]: Dose-dependent effect | Activity [18]: Dose-dependent effect | Activity [19]: Active | Activity [20]: Active | Inhibition of RNA polymerase II Ser2 phosphorylation (qualitative) [21]: Active | inhibition [22]: Active | Activity [23]: Active | Activity [24]: Active | Activity [25]: Active | Activity [26]: Active | Activity [27]: Active | Activity [28]: Active | Activity [29]: Active | pIC50 [30]: 7.80 | pIC50 [31]: 7.46 | pIC50 [32]: 7.85 | pIC50 [33]: 7.62 | pIC50 [34]: 7.74 | pIC50 [35]: 7.80 | pIC50 [36]: 7.96 | pIC50 [37]: 6.51 | pIC50 [38]: 7.73 | pIC50 [39]: 8.15 | Activity [40]: Active
